Assay results from ChEMBL document CHEMBL1138990, “Diadenosine and diuridine poly(borano)phosphate analogues: synthesis, chemical and enzymatic stability, and activity at P2Y1 and P2Y2 receptors” (J Med Chem, 2006).

Tests used:
Type in all cases: functional, cell-based
P2Y purinoceptor 1 [1] = target: P2Y purinoceptor 1 (Rattus norvegicus, UniProt P49651); test: Activity against rat P2Y1-GFP transfected in HEK293 cells by intracellular calcium increase
In short: (§1)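 HEK 293 cells stably expressing rat P2Y1-GFP or P2Y2-GFP (C-terminal GFP), transfected with DOTAP and selected with 1 mg/mL G418. Grown in DMEM/Ham's F12 with 10% FCS on PLL coverslips and measured after 3 days. Loaded with 2 µM Fura-2/AM for 30 min, then superfused with NaHBS at 37 °C with agonist for 1 min. Single-cell 340/380 nm ratio; mean ± SD, ≥50 cells.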

P2Y purinoceptor 1 [2] = target: P2Y purinoceptor 1 (Homo sapiens, UniProt P47900); test: Activity against human P2Y1-GFP expressed in 1321N1 cells by intracellular calcium increase
Sequence of P2Y purinoceptor 1 (Homo sapiens, UniProt P47900) (P47900 whole entry, the tested form may be a part): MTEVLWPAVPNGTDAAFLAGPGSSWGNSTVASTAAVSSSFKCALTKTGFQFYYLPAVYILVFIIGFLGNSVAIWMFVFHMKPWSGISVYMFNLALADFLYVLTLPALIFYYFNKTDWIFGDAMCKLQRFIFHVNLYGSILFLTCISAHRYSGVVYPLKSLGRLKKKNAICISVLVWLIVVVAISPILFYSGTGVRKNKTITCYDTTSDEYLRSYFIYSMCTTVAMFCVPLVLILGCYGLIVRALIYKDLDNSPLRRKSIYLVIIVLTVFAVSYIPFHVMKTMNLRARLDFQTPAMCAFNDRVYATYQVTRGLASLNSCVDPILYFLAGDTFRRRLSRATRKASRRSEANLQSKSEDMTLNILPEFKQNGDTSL
In short: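 hP2Y1-GFP (C-terminal tag) stably transfected into 1321N1 cells, which lack endogenous P2Y receptors; selected with 1 mg/mL G418. Cells grown in DMEM with 5% FCS under 10% CO2 at 37 °C on PLL-coated coverslips. Loaded with 2 µM Fura-2/AM for 30 min in NaHBS pH 7.4, then superfused at 37 °C with agonist for 1 min. Read-out is single-cell 340/380 nm fluorescence ratio; mean ± SD from ≥50 cells.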

P2Y purinoceptor 2 = P2Y purinoceptor 2 (Rattus norvegicus, UniProt P41232); test: Activity against rat P2Y2-GFP transfected in HEK293 cells by intracellular calcium increase; in short: as §1
Sequence of P2Y purinoceptor 2 (P41232 whole entry): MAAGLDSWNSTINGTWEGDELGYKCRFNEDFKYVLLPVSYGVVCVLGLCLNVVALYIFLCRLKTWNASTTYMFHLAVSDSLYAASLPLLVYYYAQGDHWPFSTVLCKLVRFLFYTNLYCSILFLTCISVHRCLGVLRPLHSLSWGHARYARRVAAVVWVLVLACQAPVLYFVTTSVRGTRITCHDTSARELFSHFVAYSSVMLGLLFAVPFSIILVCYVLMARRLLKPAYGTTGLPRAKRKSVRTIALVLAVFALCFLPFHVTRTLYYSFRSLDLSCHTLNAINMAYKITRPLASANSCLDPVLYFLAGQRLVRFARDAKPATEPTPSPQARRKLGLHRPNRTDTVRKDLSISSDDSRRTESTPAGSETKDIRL

Sequence of P2Y purinoceptor 1 (Rattus norvegicus, UniProt P49651) (P49651 whole entry, the tested form may be a part): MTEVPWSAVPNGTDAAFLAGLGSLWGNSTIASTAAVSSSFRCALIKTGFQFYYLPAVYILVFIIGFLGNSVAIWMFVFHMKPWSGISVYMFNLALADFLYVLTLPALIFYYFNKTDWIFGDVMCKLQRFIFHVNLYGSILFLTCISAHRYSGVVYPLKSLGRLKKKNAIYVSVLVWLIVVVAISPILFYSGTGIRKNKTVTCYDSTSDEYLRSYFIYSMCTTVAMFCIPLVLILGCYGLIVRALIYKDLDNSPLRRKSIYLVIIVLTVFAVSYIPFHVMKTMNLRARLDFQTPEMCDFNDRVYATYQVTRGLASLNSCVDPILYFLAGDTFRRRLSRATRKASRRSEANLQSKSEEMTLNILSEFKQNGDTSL

| Compound | EC50 (P2Y purinoceptor 1 [1]) [nM] | further results |
| --- | --- | --- |
| BP(=O)(OP(=O)(O)OC[C@H]1O[C@@H](n2cnc3c(N)ncnc32)[C@H](O)[C@@H]1O)OP(=O)(O)OC[C@H]1O[C@@H](n2cnc3c(N)ncnc32)[C@H](O)[C@@H]1O.CCCCN(CCCC)CCCC.CCCCN(CCCC)CCCC.CCCCN(CCCC)CCCC | 900 |  |
| BP(=O)(OP(=O)(O)OC[C@H]1O[C@@H](n2ccc(=O)[nH]c2=O)[C@H](O)[C@@H]1O)OP(=O)(O)OC[C@H]1O[C@@H](n2ccc(=O)[nH]c2=O)[C@H](O)[C@@H]1O.CCCCN(CCCC)CCCC.CCCCN(CCCC)CCCC.CCCCN(CCCC)CCCC |  | EC50 (P2Y purinoceptor 1 [2]): 800 nM; EC50 (P2Y purinoceptor 2; hek293): Not Active |
| BP(=O)(OP(=O)(O)OP(=O)(O)OC[C@H]1O[C@@H](n2cnc3c(N)ncnc32)[C@H](O)[C@@H]1O)OP(=O)(O)OP(=O)(O)OC[C@H]1O[C@@H](n2cnc3c(N)ncnc32)[C@H](O)[C@@H]1O.CCCCN(CCCC)CCCC.CCCCN(CCCC)CCCC.CCCCN(CCCC)CCCC.CCCCN(CCCC)CCCC.CCCCN(CCCC)CCCC | 63 |  |
| BP(=O)(OP(=O)(O)OP(=O)(O)OC[C@H]1O[C@@H](n2ccc(=O)[nH]c2=O)[C@H](O)[C@@H]1O)OP(=O)(O)OP(=O)(O)OC[C@H]1O[C@@H](n2ccc(=O)[nH]c2=O)[C@H](O)[C@@H]1O.CCCCN(CCCC)CCCC.CCCCN(CCCC)CCCC.CCCCN(CCCC)CCCC.CCCCN(CCCC)CCCC.CCCCN(CCCC)CCCC |  | EC50 (P2Y purinoceptor 1 [2]): 800 nM; EC50 (P2Y purinoceptor 2; read-out: EC50): > 7000 nM |
| Nc1ncnc2c1ncn2[C@@H]1O[C@H](COP(=O)(O)OP(=O)(O)OP(=O)(O)OC[C@H]2O[C@@H](n3cnc4c(N)ncnc43)[C@H](O)[C@@H]2O)[C@@H](O)[C@H]1O | 60 |  |
| CSc1nc(N)c2ncn([C@@H]3O[C@H](COP(=O)(O)OP(=O)(O)O)[C@@H](O)[C@H]3O)c2n1 | 100 |  |
| Nc1ncnc2c1ncn2[C@@H]1O[C@H](COP(=O)(O)OP(=O)(O)OP(=O)(O)OP(=O)(O)OP(=O)(O)OC[C@H]2O[C@@H](n3cnc4c(N)ncnc43)[C@H](O)[C@@H]2O)[C@@H](O)[C@H]1O | ≥ 5000 |  |
| O=c1ccn([C@@H]2O[C@H](COP(=O)(O)OP(=O)(O)OP(=O)(O)O)[C@@H](O)[C@H]2O)c(=O)[nH]1 [URIDINE TRIPHOSPHATE] |  | EC50 (P2Y purinoceptor 2; read-out: EC50): 130 nM |
